Measured values reported in ChEMBL document CHEMBL4028864 (J Med Chem, 2017).

Legend:
[1] = Thermodynamic aqueous solubility of the compound at pH 7.4 after 24 hrs by UV absorbance based assay; assay type: physicochemical; conditions: read-out: Therm_solubility
Summary of the method: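 A 20 mM DMSO stock was diluted 1:100 into pH 7.4 PBS, then shaken at 250 rpm for 3 or 24 h at 22.5 ± 2.5 °C. The mixture was filtered and the filtrate diluted with acetonitrile/universal buffer. Absorbance was read at 310 nm against a 6.25–200 μM calibration curve, in triplicate.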

Histone deacetylase 1 = Histone deacetylase 1 (Homo sapiens, UniProt Q13547); assay: Inhibition of C-terminal FLAG His tagged full length human recombinant HDAC1 (1 to 482 residues) expressed in baculovirus infected sf21 cells using RHKKAc as substrate in presence of ATP
Sequence of Histone deacetylase 1 (Q13547 whole entry, the tested form may be a part): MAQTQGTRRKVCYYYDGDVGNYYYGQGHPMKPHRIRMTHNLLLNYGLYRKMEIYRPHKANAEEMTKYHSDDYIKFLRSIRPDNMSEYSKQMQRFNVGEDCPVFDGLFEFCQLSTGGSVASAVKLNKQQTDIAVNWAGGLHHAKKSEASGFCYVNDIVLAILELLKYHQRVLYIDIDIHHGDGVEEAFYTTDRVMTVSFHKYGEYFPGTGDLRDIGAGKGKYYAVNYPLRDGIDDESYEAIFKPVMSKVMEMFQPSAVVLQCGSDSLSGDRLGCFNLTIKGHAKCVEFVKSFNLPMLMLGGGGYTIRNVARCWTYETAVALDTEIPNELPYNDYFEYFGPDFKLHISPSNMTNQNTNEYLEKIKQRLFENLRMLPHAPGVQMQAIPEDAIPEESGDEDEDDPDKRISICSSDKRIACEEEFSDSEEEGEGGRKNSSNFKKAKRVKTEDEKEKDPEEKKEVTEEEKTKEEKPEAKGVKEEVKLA

[2] = target: Histone deacetylase 4 (Homo sapiens) (UniProt P56524); assay: Inhibition of N-terminal GST tagged/C-terminal His tagged human recombinant HDAC4 (627 to 1084 residues) expressed in Baculovirus infected insect cells in presence of ATP; conditions: concentration not given here
Sequence of Histone deacetylase 4 (Homo sapiens) (P56524 whole entry, the tested form may be a part): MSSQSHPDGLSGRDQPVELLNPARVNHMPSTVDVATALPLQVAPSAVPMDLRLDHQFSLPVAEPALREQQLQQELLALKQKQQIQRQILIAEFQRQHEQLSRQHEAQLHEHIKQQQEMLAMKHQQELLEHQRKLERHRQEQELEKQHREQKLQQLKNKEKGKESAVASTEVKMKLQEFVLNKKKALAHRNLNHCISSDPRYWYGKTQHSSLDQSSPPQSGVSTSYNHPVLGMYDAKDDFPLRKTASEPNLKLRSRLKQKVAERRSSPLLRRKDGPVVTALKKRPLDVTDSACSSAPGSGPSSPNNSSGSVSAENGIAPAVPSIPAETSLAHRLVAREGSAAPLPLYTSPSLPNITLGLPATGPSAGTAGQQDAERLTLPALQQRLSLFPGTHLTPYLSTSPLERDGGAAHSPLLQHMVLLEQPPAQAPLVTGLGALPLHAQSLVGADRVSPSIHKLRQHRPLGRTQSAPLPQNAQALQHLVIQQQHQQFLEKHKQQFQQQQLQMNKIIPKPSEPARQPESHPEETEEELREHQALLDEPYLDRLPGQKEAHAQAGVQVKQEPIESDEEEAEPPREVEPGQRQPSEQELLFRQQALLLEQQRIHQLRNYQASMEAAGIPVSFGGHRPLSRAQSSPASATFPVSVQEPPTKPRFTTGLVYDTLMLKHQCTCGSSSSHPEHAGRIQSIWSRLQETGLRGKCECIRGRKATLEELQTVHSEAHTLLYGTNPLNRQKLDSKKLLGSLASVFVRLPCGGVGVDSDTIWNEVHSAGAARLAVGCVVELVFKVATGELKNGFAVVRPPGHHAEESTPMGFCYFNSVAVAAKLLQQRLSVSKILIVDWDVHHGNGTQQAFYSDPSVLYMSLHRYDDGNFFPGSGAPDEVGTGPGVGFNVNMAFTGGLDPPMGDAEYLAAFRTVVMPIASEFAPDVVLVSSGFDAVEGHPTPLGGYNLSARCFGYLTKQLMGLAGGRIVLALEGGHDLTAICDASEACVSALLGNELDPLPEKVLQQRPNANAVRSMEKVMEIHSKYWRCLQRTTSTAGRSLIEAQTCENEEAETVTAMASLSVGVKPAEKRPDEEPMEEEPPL
Summary of the method: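 HDAC enzyme inhibition was run by a contract laboratory.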

MDA-MB-231 = assay: cells; assay type: functional, cell-based; conditions: Homo sapiens, MDA-MB-231, 72 h
cells = assay type: ADME, cell-based; conditions: Homo sapiens, AC10, 24 h
[3] = Volume of distribution at steady state in Wistar rat at 1 mg/kg, iv by LC-MS/MS analysis; assay type: ADME, organism-based; conditions: in vivo, read-out: Vdss
Summary of the method: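 Wistar rats given a single 1 mg/kg iv dose. Plasma concentration–time profiles were plotted as mean ± SEM and sampled through 24 h postdose. Values were taken from the iv profile.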

solubility thermodynamic at 24 h [1]: > 73 µg/mL
IC50 (Histone deacetylase 1): 6.9 nM
inhibition [2]: 23%
IC50 (MDA-MB-231): 790 nM
IC50 (cells): > 100000 nM
Vd [3]: 1.49 L/kg
SMILES: O=C(CCCCCCn1cc(-c2ncnc3[nH]ccc23)cn1)NO
